# Assay outcomes (PubChem BioAssay)
# An excerpt weighted towards active compounds, which were near 2.4% of everything screened.
# S1P4 antag: antagonists of human S1P4 receptor. O95977. S1P4-expressing cells, antagonist mode, reporter read-out. inhibition, % at 4.98 µM. 220,000 tested, 0.26% active; in the data active = inhibition above about 29%;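 also: 0% = wells stimulated with agonist and 100% = vehicle wells without agonist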
# NPY-Y2 antag: NPY-Y2 (human) receptor antagonism; NPY-Y2 expressing cells, antagonist mode; inhibition, % at 2.7 µM; P49146; 140,000 tested, 0.99% active; in the data active = inhibition above about 17%;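 also: 0% = vehicle with agonist challenge and 100% = reference antagonist with challenge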
# NPY-Y1 antag: antagonists of human neuropeptide Y receptor Y1; 200,000 tested, 1% active; inhibition, % at 3.6 µM; HEK293-CNG Y1 cells, membrane potential fluorescence; NPY at EC95, then isoproterenol; P25929;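 active = inhibition above the campaign mean inhibition of all tested compounds plus 3 SD, cut at about 20% in these data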;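 also: 0% = DMSO wells given NPY plus isoproterenol and 100% = isoproterenol alone without NPY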
# Target sequence (P25929 whole entry, looked up): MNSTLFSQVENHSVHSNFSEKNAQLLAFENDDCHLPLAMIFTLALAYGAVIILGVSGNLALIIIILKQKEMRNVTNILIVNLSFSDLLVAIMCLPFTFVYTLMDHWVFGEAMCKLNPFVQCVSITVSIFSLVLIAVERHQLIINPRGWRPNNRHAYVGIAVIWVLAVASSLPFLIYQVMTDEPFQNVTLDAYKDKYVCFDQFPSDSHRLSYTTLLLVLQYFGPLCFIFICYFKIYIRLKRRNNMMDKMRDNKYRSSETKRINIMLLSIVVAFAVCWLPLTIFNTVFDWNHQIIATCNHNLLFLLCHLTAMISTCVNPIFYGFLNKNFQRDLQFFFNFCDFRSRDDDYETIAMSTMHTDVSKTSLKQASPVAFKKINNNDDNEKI
#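 Assay system: HEK293 Y1/CNG channel cell line; Doses: single compound dose of 3.6 µM, 0.4% DMSO; Timing: dye 3 h, compound 60 min room temperature, stimulation 45 min; Technique: Membrane-potential fluorescent dye readout; Measure: % inhibition of NPY effect.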
# NPY-Y1 PAM-ag: potentiates or activates human NPY-Y1 receptor; activation, % at 3.6 µM; AID 1304; 220,000 tested, 0.37% active; P25929; NPY-Y1 expressing cells, potentiator/agonist activation; in the data active = activation above about 33%, passing the limit was not always enough;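 also: cells stimulated with NPY at EC10 then isoproterenol at EC100; 0% = low agonist plus stimulus and 100% = saturating agonist plus stimulus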
# S1P4 ag: human S1P4 receptor agonism | O95977 | S1P4-expressing cell line, agonist reporter assay | activation, % at 4.98 µM | 220,000 tested, 0.35% active; in the data active = activation above about 11%;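 also: 0% = DMSO vehicle and 100% = reference agonist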
# NPY-Y2 PAM-ag: potentiators or agonists of human neuropeptide Y receptor Y2. P49146. cells expressing NPY-Y2, potentiator/agonist read-out. activation, % at 3.6 µM. 220,000 tested, 0.45% active. AID 1359; in the data active = activation above about 27%;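 also: cells stimulated with NPY near EC25 plus isoproterenol at EC100; 0% = vehicle plus submaximal agonist and 100% = vehicle plus saturating agonist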
# NPY1 antag ctr: human NPY-Y1 antagonism in NPY-Y2 counter-screen; shares compounds with NPY-Y2 antag; cell-based NPY-Y1 antagonism counterscreen; inhibition, % at 3.6 µM; 710 tested, 19% active; in the data active = inhibition above about 20%;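 also: cells challenged with NPY then isoproterenol with cAMP sensed through a CNG channel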
# NPY-Y2 ant conf: human NPY-Y2 antagonism, confirmation; HEK293 NPY-Y2 CNG channel, membrane potential fluorescence; 710 tested, 32% active; AID 1257; shares compounds with NPY-Y2 antag; inhibition, % at 2.8 µM;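 active = mean inhibition of triplicate wells above the hit cutoff set in the primary screen, cut at about 17% in these data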;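 also: 0% = DMSO with NPY challenge and 100% = BIIE0246 high control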
# The depositor's hits bear a star; . = not tested or not shown.
SMILES,S1P4 antag,NPY-Y2 antag,NPY-Y1 antag,NPY-Y1 PAM-ag,S1P4 ag,NPY-Y2 PAM-ag,NPY1 antag ctr,NPY-Y2 ant conf
O=c1c2ccccc2nc(SCc2cccc(F)c2)n1Cc1ccco1,-2,19*,18,-21,-2,-2,9,13
CC1CCCC(NC(=O)COC(=O)CSc2ccc3ccccc3c2)C1C (configuration not stated),-9,19*,17,-44,0,-18,28*,22*
CCOC(=O)CSC1=C(C#N)C(c2ccco2)C(C(=O)Nc2cccc(C(F)(F)F)c2)=C(C)N1 (configuration not stated),-16,18*,5,-60,-4,-47,15,19*
OC12CCCCC1C(c1ccc3c(c1)OCO3)N(Cc1ccccc1F)CC2 (configuration not stated),-29,18*,4,-35,0,-7,17,9
CCc1nnc(NC(=O)CSc2nnc3c4ccccc4n(C)c3n2)s1,-23,7,6,-10,0,-9,.,.
O=C(NC1CCCCC1)C(c1ccc2ncccc2c1)N(Cc1ccc2c(c1)OCO2)C(=O)c1cccs1 (configuration not stated),-4,24*,20,6,-3,-2,20*,11
CC(=O)N1CCN(c2nc(CC(C)C)c3c(c2C#N)CCC3)CC1,-2,2,4,7,1,-25,.,.
O=C(CCCNC(=O)/C(=C/c1ccc(Br)cc1)NC(=O)c1ccccc1)OCc1ccccc1,2,7,7,-15,0,-11,.,.
Cc1ccc(OCCNc2ccc(C(F)(F)F)cc2[N+](=O)[O-])cc1,-13,21*,0,19,2,1,20,17
Cc1ccc(CSCCNC(=O)c2ccc(N(C)S(=O)(=O)c3ccccc3)cc2)cc1,-19,18*,5,-36,-2,-26,10,15
CC(C)CN(CC(C)C)CC(O)COc1ccc([N+](=O)[O-])cc1 (configuration not stated),-4,6,8,-12,-2,-9,.,.
CCCCn1c(SCC(=O)Nc2ccccc2C(F)(F)F)nc2ccsc2c1=O,-1,29*,12,24,-1,16,14,13
CC(C)Oc1ccc(C(=O)NCC(=O)O)cc1,-3,.,.,14,0,5,.,.
CCOC(=O)c1c(NC(=O)C2C3C=CC(CC3)C2C(=O)O)sc(C)c1C (configuration not stated),-10,18*,2,18,0,14,0,3
CCCCNC(=O)Nc1c(C(=O)OC)[nH]c2ccc(C)cc12,-10,0,6,-10,2,-4,.,.
O=C(NCCN1CCOCC1)c1ccccc1-c1ccccc1,-20,6,0,12,1,1,.,.
COc1cc(/C=N/n2cnnc2)ccc1OCc1ccc(C)cc1,-14,40*,19,-42,-2,-20,16,32*
Cc1cccc(NC(=O)CSc2nc3ccccc3c3nc(CCc4c(C)n[nH]c4C)nn23)c1,-27,1,-2,-14,2,4,.,.
CC1CCN(S(=O)(=O)c2ccc(NC(=O)CN3CCN(C)CC3)cc2)CC1,-3,6,-1,5,3,-2,.,.
